Converted amounts (≈) assume the structure as drawn. The source made the active and inactive calls. The rule behind the calls is not given here. Starred links: 1 amine or outer side, 2 acyl side, 3 side chain; linkers in the order of their positions; H or OH if unused. Positions of bridges follow the written chain, without caps; N, C: chain ends. Non-standard residues stand in square brackets, D forms with d. Residues, ends and D or L forms follow the SMILES beside them. *: point of attachment. Orn(4R-OH,5R-OH) = O=C([C@H](C[C@@H](O)[C@@H](O)N[*:3])N[*:1])[*:2]; hTyr(3S-OH,4S-OH) = N[C@H](C(=O)O)[C@H](O)[C@@H](O)c1ccc(O)cc1; Pro(3S-OH,4S-Me) = C[C@H]1CN[C@H](C(=O)O)[C@H]1O; Palmitoyl = CCCCCCCCCCCCCCCC(=O)*; Hyp = O=C(O)[C@@H]1C[C@@H](O)CN1
Experiments:
Candida parapsilosis = assay: Antifungal activity against Candida parapsilosis IFO1396 after 24 hrs by microdilution method; type: functional; conditions: Lodderomyces parapsilosis, IFO1396, 24 h
Summary of the method: (§1)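 CLSI broth microdilution run at 30°C instead of standard temperature; starting inoculum 1 × 10^3 to 3 × 10^3 cells/ml; DMSO under 1% final. Endpoints: MIC-0 = lowest concentration giving an optically clear well; MIC-2 = 50% drop versus drug-free control in absorbance at 570 nm with alamar blue redox indicator, used because treated cells clump.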

Candida albicans [1] = assay: Antifungal activity against Candida albicans ATCC MYA-573 after 24 hrs by microdilution method; type: functional; conditions: ATCC MYA-573, 24 h; summary of the method: as §1
Trichosporon asahii = assay: Antifungal activity against Trichosporon asahii ATCC 90039 after 24 hrs by microdilution method; type: functional; conditions: ATCC 90039, 24 h; summary of the method: as §1
Candida albicans [2] = assay: Antifungal activity against Candida albicans ATCC 24433 after 24 hrs by microdilution method; type: functional; conditions: ATCC 24433, 24 h; summary of the method: as §1
Nakaseomyces glabratus [3] = assay: Antifungal activity against Candida glabrata IFO0622 after 24 hrs by microdilution method; type: functional; conditions: IFO0622, 24 h; summary of the method: as §1
Candida tropicalis [4] = assay: Antifungal activity against Candida tropicalis TIMM0313 after 24 hrs by microdilution method; type: functional; conditions: TIMM0313, 24 h; summary of the method: as §1
Aspergillus fumigatus = assay: Antifungal activity against Aspergillus fumigatus ATCC 36607 after 24 hrs by microdilution method; type: functional; conditions: ATCC 36607, 24 h; summary of the method: as §1
Pichia kudriavzevii = assay: Antifungal activity against Candida krusei TIMM0269 after 24 hrs by microdilution method; type: functional; conditions: TIMM0269, 24 h; summary of the method: as §1
Clavispora lusitaniae = assay: Antifungal activity against Candida lusitaniae ATCC 200951 after 24 hrs by microdilution method; type: functional; conditions: ATCC 200951, 24 h; summary of the method: as §1
Saccharomyces cerevisiae [5] = assay: Antifungal activity against Saccharomyces cerevisiae YPH500 after 24 hrs by microdilution method; type: functional; conditions: YPH500, 24 h
Summary of the method: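 CLSI broth microdilution, incubated at 30°C, starting inoculum 1 × 10^3 to 3 × 10^3 cells/ml; drugs from DMSO, final DMSO below 1%. MIC-0 is the lowest concentration giving an optically clear well. MIC-2 is read with alamar blue as a 50% drop in A570 versus the drug-free control; both endpoints were recorded.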

Kluyveromyces marxianus = assay: Antifungal activity against Candida kefyr ATCC 46764 after 24 hrs by microdilution method; type: functional; conditions: ATCC 46764, 24 h; summary of the method: as §1
Aspergillus terreus = assay: Antifungal activity against Aspergillus terreus ATCC 28301 after 24 hrs by microdilution method; type: functional; conditions: ATCC 28301, 24 h; summary of the method: as §1
Candida tropicalis [6] = assay: Antifungal activity against Candida tropicalis ATCC 200956 after 24 hrs by microdilution method; type: functional; conditions: ATCC 200956, 24 h; summary of the method: as §1
Aspergillus flavus = assay: Antifungal activity against Aspergillus flavus ATCC 64025 after 24 hrs by microdilution method; type: functional; conditions: ATCC 64025, 24 h; summary of the method: as §1
Cryptococcus neoformans = assay: Antifungal activity against Cryptococcus neoformans ATCC 90112 after 24 hrs by microdilution method; type: functional; conditions: ATCC 90112, 24 h; summary of the method: as §1
Nakaseomyces glabratus [7] = assay: Antifungal activity against Candida glabrata ATCC 200918 after 24 hrs by microdilution method; type: functional; conditions: ATCC 200918, 24 h; summary of the method: as §1
Saccharomyces cerevisiae [8] = assay: Fungicidal activity against Saccharomyces cerevisiae AY-10-R16 mutant after 24 hrs by microdilution method; type: functional; conditions: AY-10-R16, 24 h
Saccharomyces cerevisiae [9] = assay: Fungicidal activity against Saccharomyces cerevisiae AY-10-R15 mutant after 24 hrs by microdilution method; type: functional; conditions: AY-10-R15, 24 h
Saccharomyces cerevisiae [10] = assay: […] activity against Saccharomyces cerevisiae AY-10 after 24 hrs by microdilution method; type: functional; conditions: AY-10, 24 h
Saccharomyces cerevisiae [11] = assay: […] activity against Saccharomyces cerevisiae AY-10 transformed with pRS416-13 carrying ADP1 gene after 24 hrs by microdilution method; type: functional; conditions: AY-10, 24 h
Saccharomyces cerevisiae [12] = assay: Fungicidal activity against Saccharomyces cerevisiae AY-10-R11 mutant after 24 hrs by microdilution method; type: functional; conditions: AY-10-R11, 24 h
Saccharomyces cerevisiae [13] = assay: […] activity against Saccharomyces cerevisiae AY-10 transformed with pRS416-31 carrying KRE6 gene after 24 hrs by microdilution method; type: functional; conditions: AY-10, 24 h
Saccharomyces cerevisiae [14] = assay: Fungicidal activity against Saccharomyces cerevisiae AY-10-R4 mutant after 24 hrs by microdilution method; type: functional; conditions: AY-10-R4, 24 h
Saccharomyces cerevisiae [15] = assay: […] activity against Saccharomyces cerevisiae AY-10 transformed with empty vector pRS416 after 24 hrs by microdilution method; type: functional; conditions: AY-10, 24 h
Saccharomyces cerevisiae [16] = assay: Inhibition of beta-1,6-Glucan synthesis in Saccharomyces cerevisiae AY-10 assessed as reduction in [14C]glucose incorporation at 0.039 to 0.625 ug/ml after 1 hr; type: functional, organism-based; conditions: at 0.039 to 0.625 µg/mL
Summary of the method: (§2)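 Exponentially growing cells in RPMI 1640 (absorbance ~0.6 at 595 nm) incubated at 30°C with drug plus [14C]glucose at 2 μCi/ml. Cells extracted twice with 3% NaOH at 80°C, then the insoluble material digested overnight at 30°C with Zymolyase 100T (1 mg/ml, pH 7.5). The soluble fraction was dialysed to remove β-1,3-glucan oligosaccharides, and the retained β-1,6-glucan was counted by scintillation. Read-out is percent change in incorporated radioactivity versus the drug-free control.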

Nakaseomyces glabratus [17] = assay: Inhibition of beta-1,6-Glucan synthesis in Candida glabrata IFO0622 assessed as reduction in [14C]glucose incorporation at 0.025 to 4 ug/ml after 3 hrs; type: functional, organism-based; summary of the method: as §2
Saccharomyces cerevisiae [18] = assay: Inhibition of beta-1,6-Glucan synthesis in Saccharomyces cerevisiae AY-10 assessed as reduction in [14C]glucose incorporation at 0.078 ug/ml after 1 hr; type: functional, organism-based; conditions: at 0.078 µg/mL; summary of the method: as §2
Saccharomyces cerevisiae [19] = assay: Inhibition of beta-1,6-Glucan synthesis assessed as reduction in [14C]glucose incorporation at 0.025 to 4 ug/ml after 1 hr; conditions: AY-10
Saccharomyces cerevisiae [20] = assay: Inhibition of beta-1,6-Glucan synthesis in Saccharomyces cerevisiae AY-10 assessed as reduction in [14C]glucose incorporation at 0.039 to 0.625 ug/ml after 3 hrs; type: functional, organism-based; conditions: at 0.039 to 0.625 µg/mL; summary of the method: as §2
Saccharomyces cerevisiae [21] = assay: Inhibition of beta-1,6-Glucan synthesis in Saccharomyces cerevisiae AY-10 assessed as reduction in [14C]glucose incorporation at 0.078 to 1.25 ug/ml after 3 hrs; type: functional, organism-based; conditions: at 0.078 to 1.25 µg/mL; summary of the method: as §2
Saccharomyces cerevisiae [22] = assay: Inhibition of beta-1,3-Glucan synthesis in Saccharomyces cerevisiae AY-10 assessed as reduction in [14C]glucose incorporation at 0.039 to 0.625 ug/ml after 1 hr; type: functional, organism-based
Summary of the method: (§3)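 Exponential cells in RPMI 1640 at A595 about 0.6, pulse-labelled with [14C]glucose 2 μCi/ml plus drug at 30°C, sampled at 1 and 3 h. Cell wall fractionated: mannan from 3% NaOH extracts at 80°C by Fehling's reaction; residue digested with Zymolyase 100T (1 mg/ml), insoluble part = chitin; β-1,3-glucan = total glucan minus dialysed β-1,6-glucan. Scintillation counting; % change versus untreated.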

Saccharomyces cerevisiae [23] = assay: Inhibition of beta-1,3-Glucan synthesis in Saccharomyces cerevisiae AY-10 assessed as reduction in [14C]glucose incorporation at 0.039 to 0.625 ug/ml after 3 hrs; type: functional, organism-based; summary of the method: as §3
Saccharomyces cerevisiae [24] = assay: Inhibition of beta-1,6-Glucan synthesis in Saccharomyces cerevisiae AY-10 assessed as reduction in [14C]glucose incorporation at 0.078 to 1.25 ug/ml after 1 hr; type: functional, organism-based; conditions: at 0.078 to 1.25 µg/mL; summary of the method: as §2
Saccharomyces cerevisiae [25] = assay: Inhibition of beta-1,6-Glucan synthesis in Saccharomyces cerevisiae AY-10 assessed as reduction in [14C]glucose incorporation at 0.078 ug/ml after 3 hrs; type: functional, organism-based; conditions: at 0.078 µg/mL; summary of the method: as §2

Compound: OC(Cn1cncn1)(Cn1cncn1)c1ccc(F)cc1F [FLUCONAZOLE]
- MIC50 (Candida parapsilosis): 1 µg/mL (≈ 3.27 µM)
- MIC50 (Candida albicans [1]): > 64 µg/mL
- MIC50 (Trichosporon asahii): 4 µg/mL (≈ 13.1 µM)
- MIC50 (Candida albicans [2]): 0.25 µg/mL (≈ 0.816 µM)
- MIC50 (Nakaseomyces glabratus [3]): 2 µg/mL (≈ 6.53 µM)
- MIC50 (Candida tropicalis [4]): 0.25 µg/mL (≈ 0.816 µM)
- MIC50 (Aspergillus fumigatus): > 64 µg/mL
- MIC50 (Pichia kudriavzevii): > 64 µg/mL
- MIC50 (Clavispora lusitaniae): 0.063 µg/mL (≈ 0.206 µM)
- MIC50 (Saccharomyces cerevisiae [5]): 4 µg/mL (≈ 13.1 µM)
- MIC50 (Kluyveromyces marxianus): 0.25 µg/mL (≈ 0.816 µM)
- MIC50 (Aspergillus terreus): > 64 µg/mL
- MIC50 (Candida tropicalis [6]): 16 µg/mL (≈ 52.2 µM)
- MIC50 (Aspergillus flavus): > 64 µg/mL
- MIC50 (Cryptococcus neoformans): 2 µg/mL (≈ 6.53 µM)
- MIC50 (Nakaseomyces glabratus [7]): 16 µg/mL (≈ 52.2 µM)

Compound: Nc1nc(=O)[nH]cc1F [FLUCYTOSINE]
- MIC (Saccharomyces cerevisiae [8]): 2 µg/mL (≈ 15.5 µM)
- MIC (Saccharomyces cerevisiae [9]): 4 µg/mL (≈ 31 µM)
- MIC (Saccharomyces cerevisiae [10]): 2 µg/mL (≈ 15.5 µM)
- MIC (Saccharomyces cerevisiae [11]): 4 µg/mL (≈ 31 µM)
- MIC (Saccharomyces cerevisiae [12]): 4 µg/mL (≈ 31 µM)
- MIC (Saccharomyces cerevisiae [13]): 2 µg/mL (≈ 15.5 µM)
- MIC (Saccharomyces cerevisiae [14]): 2 µg/mL (≈ 15.5 µM)
- MIC (Saccharomyces cerevisiae [15]): 2 µg/mL (≈ 15.5 µM)

Compound: CCCCCCCCCCCCCCCC(=O)N[C@H]1C[C@@H](O)[C@@H](O)NC(=O)[C@@H]2[C@@H](O)[C@@H](C)CN2C(=O)[C@H]([C@@H](C)O)NC(=O)[C@H]([C@H](O)[C@@H](O)c2ccc(O)cc2)NC(=O)[C@@H]2C[C@@H](O)CN2C(=O)[C@H]([C@@H](C)O)NC1=O [ACULEACIN A] (Palmitoyl-[Orn(4R-OH,5R-OH)]T[Hyp][hTyr(3S-OH,4S-OH)]T[Pro(3S-OH,4S-Me)]; lactam 1-C)
- MIC (Saccharomyces cerevisiae [8]): 0.25 µg/mL (≈ 0.241 µM)
- MIC (Saccharomyces cerevisiae [9]): 0.5 µg/mL (≈ 0.483 µM)
- MIC (Saccharomyces cerevisiae [10]): 0.5 µg/mL (≈ 0.483 µM)
- MIC (Saccharomyces cerevisiae [11]): 0.25 µg/mL (≈ 0.241 µM)
- MIC (Saccharomyces cerevisiae [12]): 0.25 µg/mL (≈ 0.241 µM)
- inhibition (Saccharomyces cerevisiae [16]): inactive
- Activity (Nakaseomyces glabratus [17]): Active
- inhibition (Saccharomyces cerevisiae [18]): Active
- MIC (Saccharomyces cerevisiae [13]): 0.5 µg/mL (≈ 0.483 µM)
- Activity (Saccharomyces cerevisiae [19]): Active
- inhibition (Saccharomyces cerevisiae [20]): inactive
- inhibition (Saccharomyces cerevisiae [21]): Active
- inhibition (Saccharomyces cerevisiae [22]): Active
- MIC (Saccharomyces cerevisiae [14]): 0.125 µg/mL (≈ 0.121 µM)
- inhibition (Saccharomyces cerevisiae [23]): Active
- MIC (Saccharomyces cerevisiae [15]): 0.5 µg/mL (≈ 0.483 µM)
- inhibition (Saccharomyces cerevisiae [24]): Active
- inhibition (Saccharomyces cerevisiae [25]): Active

Compound: C[C@@H]1[C@H](O)[C@@H](C)/C=C/C=C/C=C/C=C/C=C/C=C/C=C/[C@H](O[C@@H]2O[C@H](C)[C@@H](O)[C@H](N)[C@@H]2O)C[C@@H]2O[C@](O)(C[C@@H](O)C[C@@H](O)[C@H](O)CC[C@@H](O)C[C@@H](O)CC(=O)O[C@H]1C)C[C@H](O)[C@H]2C(=O)O [AMPHOTERICIN B]
- MIC (Saccharomyces cerevisiae [8]): 0.25 µg/mL (≈ 0.271 µM)
- MIC (Saccharomyces cerevisiae [9]): 0.25 µg/mL (≈ 0.271 µM)
- MIC (Saccharomyces cerevisiae [10]): 0.25 µg/mL (≈ 0.271 µM)
- MIC (Saccharomyces cerevisiae [11]): 0.125 µg/mL (≈ 0.135 µM)
- MIC (Saccharomyces cerevisiae [12]): 0.125 µg/mL (≈ 0.135 µM)
- MIC (Saccharomyces cerevisiae [13]): 0.25 µg/mL (≈ 0.271 µM)
- MIC (Saccharomyces cerevisiae [14]): 0.0625 µg/mL (≈ 0.0676 µM)
- MIC (Saccharomyces cerevisiae [15]): 0.25 µg/mL (≈ 0.271 µM)

Reference: ChEMBL document CHEMBL1629587, “Discovery of a small-molecule inhibitor of {beta}-1,6-glucan synthesis” (2009)
